Laboratory results taken from ChEMBL document CHEMBL1144742, “Mithramycin analogues generated by combinatorial biosynthesis show improved bioactivity” (2008).

Legend:
MCF7 = experiment: Induction of apoptosis in estrogen receptor positive human MCF7 cells at 15 uM after 24 hrs by TUNEL assay; format: functional
Method in brief: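 ER-positive MCF-7 breast cancer cells, exposed 24 h at 15 μM. Apoptotic cells scored by TUNEL labelling and confocal microscopy, expressed as percent TUNEL-positive, normalized against untreated baseline. Mean ± standard error from three independent experiments.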

MDA-MB-231 = experiment: Induction of apoptosis in estrogen receptor negative human MDA231 cells at 20 uM after 24 hrs by TUNEL assay; format: functional
Method in brief: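 ER-negative MDA-231 breast cancer cells, treated 24 h at 20 μM. Apoptosis read by TUNEL staining with confocal microscopy as percent TUNEL-positive cells. Baseline apoptosis of untreated cells used for normalization. Mean ± standard error of three independent experiments.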

Row | Structure (SMILES) | Activity (MCF7) [%] | Activity (MDA-MB-231) [%]
1 | CO[C@H](C(=O)[C@@H](O)[C@@H](C)O)[C@@H]1Cc2cc3cc(O[C@H]4C[C@@H](O[C@H]5C[C@@H](O)[C@H](O)[C@@H](C)O5)[C@H](O)[C@@H](C)O4)c(C)c(O)c3c(O)c2C(=O)[C@H]1O[C@H]1C[C@@H](O[C@H]2C[C@@H](O[C@H]3C[C@H](O)[C@H](O)[C@@H](C)O3)[C@@H](O)[C@@H](C)O2)[C@H](O)[C@@H](C)O1 | 64.8 | 63.6
2 | CO[C@H](C(=O)[C@@H](O)[C@@H](C)O)[C@@H]1Cc2cc3cc(O[C@H]4C[C@@H](O)[C@H](O)[C@@H](C)O4)c(C)c(O)c3c(O)c2C(=O)[C@H]1O[C@H]1C[C@@H](O[C@H]2C[C@@H](O[C@H]3C[C@](C)(O)[C@H](O)[C@@H](C)O3)[C@@H](O)[C@@H](C)O2)[C@H](O)[C@@H](C)O1 | 26.3 | 12.6
3 | CO[C@H](C(=O)[C@@H](O)[C@@H](C)O)[C@@H]1Cc2cc3cc(O[C@H]4C[C@@H](O[C@H]5C[C@@H](O)[C@H](O)[C@@H](C)O5)[C@H](O)[C@@H](C)O4)c(C)c(O)c3c(O)c2C(=O)[C@H]1O[C@H]1C[C@@H](O[C@H]2C[C@@H](O[C@H]3C[C@](C)(O)[C@H](O)[C@@H](C)O3)[C@@H](O)[C@H](C)O2)[C@H](O)[C@@H](C)O1 | 3.9 | 6.46
4 | CO[C@H](C(=O)[C@@H](O)[C@@H](C)O)[C@@H]1Cc2cc3cc(O[C@H]4C[C@@H](O[C@H]5C[C@@H](O)[C@H](O)[C@@H](C)O5)[C@H](O)[C@@H](C)O4)c(C)c(O)c3c(O)c2C(=O)[C@H]1O[C@H]1C[C@@H](O[C@H]2C[C@](C)(O)[C@H](O)[C@@H](C)O2)[C@H](O)[C@@H](C)O1 | 50.3 | 7.29
